Assay results from ChEMBL document CHEMBL1811756, “Discovery of novel c-Met kinase inhibitors bearing a thieno[2,3-d]pyrimidine or furo[2,3-d]pyrimidine scaffold” (Bioorg Med Chem, 2011).
Activity calls are given as the source filed them. No cut-off for these calls is given here.

Columns and labels:
[1] = target: T1, Hepatocyte growth factor receptor (Homo sapiens, UniProt P08581); assay: Inhibition of c-Met at 10 uM after 60 mins by ELISA
Outline: (§1)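 c-Met tyrosine kinase ELISA with Poly(Glu,Tyr) 4:1 substrate and 10 µM ATP in HEPES pH 7.4 buffer with Mg²⁺/Mn²⁺, run 60 min at 37 °C. Phosphotyrosine was detected with PY99 and an HRP secondary antibody, read at 490 nm. Percent inhibition was measured at a single compound concentration.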

[2] = target: T1, Hepatocyte growth factor receptor; assay: Inhibition of c-Met at 1 uM after 60 mins by ELISA; outline: as §1
[3] = target: T1, Hepatocyte growth factor receptor; assay: Inhibition of c-Met after 60 mins by ELISA
Outline: (§2)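 ELISA on plates pre-coated with Poly(Glu,Tyr) 4:1 at 20 µg/mL. Detection used anti-phosphotyrosine PY99, then HRP anti-mouse IgG and o-phenylenediamine/H₂O₂, read at 490 nm. IC50 was calculated by the Logit method from ≥3 independent tests at six concentrations each.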

[4] = system: BaF3; assay: Antiproliferative activity against […] BAF3 cells expressing TPR-Met assessed as inhibition of cell growth at 10 uM; assay type: functional; details: Mus musculus
Outline: (§3)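 BaF3 cells stably expressing TPR-Met were seeded in 96-well plates. Next day they were exposed to compound at 10, 1 or 0.1 µM for 72 h. Growth was read by MTT at A570. Inhibition (%) = [1 − (A570/A570 control)] × 100.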

[5] = system: BaF3; assay: Antiproliferative activity against […] BAF3 cells expressing TPR-Met assessed as inhibition of cell growth at 0.1 uM; assay type: functional; details: Mus musculus; outline: as §3
[6] = system: BaF3; assay: Antiproliferative activity against […] BAF3 cells expressing TPR-Met assessed as inhibition of cell growth at 1 uM; assay type: functional; details: Mus musculus; outline: as §3
[7] = target: Proto-oncogene tyrosine-protein kinase Src (Homo sapiens, UniProt P12931); assay: Inhibition of c-SRC; outline: as §2
[8] = target: Insulin-like growth factor 1 receptor (Homo sapiens, UniProt P08069); assay: Inhibition of IGF1R; outline: as §2
[9] = target: T1, Hepatocyte growth factor receptor; details: BaF3, 0.1 to 10 uM
[10] = Oral bioavailability in mouse at 20 mg/kg; assay type: ADME, organism-based; details: in vivo
Outline: (§4)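 Pharmacokinetics were run in mice after a single dose of 10 mg/kg iv or 20 mg/kg po.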

[11] = target: Receptor tyrosine-protein kinase erbB-2 (Homo sapiens, UniProt P04626); assay: Inhibition of ERBB2; outline: as §2
[12] = Clearance in mouse at 10 mg/kg, iv; assay type: ADME, organism-based; parameters: dose 10 mg/kg, route intravenous; details: in vivo; outline: as §4
[13] = target: Fibroblast growth factor receptor 1 (Homo sapiens, UniProt P11362); assay: Inhibition of FGFR1; outline: as §2
[14] = Aqueous solubility of the compound; assay type: physicochemical; details: buffer
[15] = target: Macrophage-stimulating protein receptor (Homo sapiens, UniProt Q04912); assay: Inhibition of RON; outline: as §2
[16] = system: Mus musculus; assay: Toxicity in nude mouse xenografted with human U87MG cells assessed as body weight loss at 100 mg/kg, ip for 3 weeks; assay type: organism-based, U-87MG ATCC; parameters: dose 100 mg/kg, route intraperitoneal; details: in vivo, 504 h
Outline: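 Nude mice bearing U-87MG tumor fragments were dosed ip 7 days/week for 3 weeks, n = 6 per group, versus vehicle controls. Body weight was monitored during treatment.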

[17] = Half life in mouse at 10 mg/kg, iv and 20 mg/kg, po; assay type: ADME, organism-based; details: in vivo; outline: as §4
[18] = target: T2, Ephrin type-B receptor 2 (Homo sapiens, UniProt P29323); assay: Inhibition of EPHB2; outline: as §2
T2 sequence (P29323 whole entry): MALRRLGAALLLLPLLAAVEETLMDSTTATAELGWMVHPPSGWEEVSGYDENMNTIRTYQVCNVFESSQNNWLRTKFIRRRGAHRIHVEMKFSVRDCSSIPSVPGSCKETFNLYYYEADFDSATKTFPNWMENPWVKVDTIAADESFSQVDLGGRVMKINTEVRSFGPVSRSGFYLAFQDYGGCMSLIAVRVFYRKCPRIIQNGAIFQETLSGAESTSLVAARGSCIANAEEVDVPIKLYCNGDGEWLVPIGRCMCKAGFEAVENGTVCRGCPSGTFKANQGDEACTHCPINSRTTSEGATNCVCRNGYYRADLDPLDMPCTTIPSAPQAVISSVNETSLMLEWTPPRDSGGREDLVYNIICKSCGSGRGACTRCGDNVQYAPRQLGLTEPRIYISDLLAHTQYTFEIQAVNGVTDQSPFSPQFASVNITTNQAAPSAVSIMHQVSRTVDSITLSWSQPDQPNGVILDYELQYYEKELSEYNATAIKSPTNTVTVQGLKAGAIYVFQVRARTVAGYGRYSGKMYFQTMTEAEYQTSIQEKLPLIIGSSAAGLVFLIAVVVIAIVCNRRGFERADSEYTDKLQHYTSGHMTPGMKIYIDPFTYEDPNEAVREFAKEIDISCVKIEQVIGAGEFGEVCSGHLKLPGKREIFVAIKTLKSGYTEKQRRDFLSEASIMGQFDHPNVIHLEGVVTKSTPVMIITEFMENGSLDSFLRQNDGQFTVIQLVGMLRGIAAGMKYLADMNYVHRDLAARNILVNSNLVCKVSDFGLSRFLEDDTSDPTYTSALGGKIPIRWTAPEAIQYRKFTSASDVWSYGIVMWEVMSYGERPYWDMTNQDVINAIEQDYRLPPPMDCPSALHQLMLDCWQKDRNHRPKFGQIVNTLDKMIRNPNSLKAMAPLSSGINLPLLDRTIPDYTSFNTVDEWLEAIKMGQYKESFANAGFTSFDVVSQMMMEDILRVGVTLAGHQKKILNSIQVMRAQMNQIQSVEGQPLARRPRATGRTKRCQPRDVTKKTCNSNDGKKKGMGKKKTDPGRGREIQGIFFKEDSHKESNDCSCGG

[19] = target: Ephrin type-A receptor 2 (Homo sapiens, UniProt P29317); assay: Inhibition of EPHA2; outline: as §2
[20] = target: Proto-oncogene tyrosine-protein kinase receptor Ret (Homo sapiens, UniProt P07949); assay: Inhibition of RET; outline: as §2
[21] = target: Tyrosine-protein kinase ABL1 (Homo sapiens, UniProt P00519); assay: Inhibition of Abl; outline: as §2
[22] = target: Platelet-derived growth factor receptor alpha (Homo sapiens, UniProt P16234); assay: Inhibition of PDGFRalpha; outline: as §2
[23] = target: Vascular endothelial growth factor receptor 1 (Homo sapiens, UniProt P17948); assay: Inhibition of FLT1; outline: as §2
[24] = target: Receptor tyrosine-protein kinase erbB-4 (Homo sapiens, UniProt Q15303); assay: Inhibition of ERBB4; outline: as §2
[25] = target: T1, Hepatocyte growth factor receptor; details: BaF3, 0.1-10 uM
[26] = Antitumor activity against human U87MG cells xenografted in nude mouse assessed as inhibition of tumor growth at 100 mg/kg; assay type: functional, U-87MG ATCC; details: U-87 MG

T1 sequence (P08581 whole entry): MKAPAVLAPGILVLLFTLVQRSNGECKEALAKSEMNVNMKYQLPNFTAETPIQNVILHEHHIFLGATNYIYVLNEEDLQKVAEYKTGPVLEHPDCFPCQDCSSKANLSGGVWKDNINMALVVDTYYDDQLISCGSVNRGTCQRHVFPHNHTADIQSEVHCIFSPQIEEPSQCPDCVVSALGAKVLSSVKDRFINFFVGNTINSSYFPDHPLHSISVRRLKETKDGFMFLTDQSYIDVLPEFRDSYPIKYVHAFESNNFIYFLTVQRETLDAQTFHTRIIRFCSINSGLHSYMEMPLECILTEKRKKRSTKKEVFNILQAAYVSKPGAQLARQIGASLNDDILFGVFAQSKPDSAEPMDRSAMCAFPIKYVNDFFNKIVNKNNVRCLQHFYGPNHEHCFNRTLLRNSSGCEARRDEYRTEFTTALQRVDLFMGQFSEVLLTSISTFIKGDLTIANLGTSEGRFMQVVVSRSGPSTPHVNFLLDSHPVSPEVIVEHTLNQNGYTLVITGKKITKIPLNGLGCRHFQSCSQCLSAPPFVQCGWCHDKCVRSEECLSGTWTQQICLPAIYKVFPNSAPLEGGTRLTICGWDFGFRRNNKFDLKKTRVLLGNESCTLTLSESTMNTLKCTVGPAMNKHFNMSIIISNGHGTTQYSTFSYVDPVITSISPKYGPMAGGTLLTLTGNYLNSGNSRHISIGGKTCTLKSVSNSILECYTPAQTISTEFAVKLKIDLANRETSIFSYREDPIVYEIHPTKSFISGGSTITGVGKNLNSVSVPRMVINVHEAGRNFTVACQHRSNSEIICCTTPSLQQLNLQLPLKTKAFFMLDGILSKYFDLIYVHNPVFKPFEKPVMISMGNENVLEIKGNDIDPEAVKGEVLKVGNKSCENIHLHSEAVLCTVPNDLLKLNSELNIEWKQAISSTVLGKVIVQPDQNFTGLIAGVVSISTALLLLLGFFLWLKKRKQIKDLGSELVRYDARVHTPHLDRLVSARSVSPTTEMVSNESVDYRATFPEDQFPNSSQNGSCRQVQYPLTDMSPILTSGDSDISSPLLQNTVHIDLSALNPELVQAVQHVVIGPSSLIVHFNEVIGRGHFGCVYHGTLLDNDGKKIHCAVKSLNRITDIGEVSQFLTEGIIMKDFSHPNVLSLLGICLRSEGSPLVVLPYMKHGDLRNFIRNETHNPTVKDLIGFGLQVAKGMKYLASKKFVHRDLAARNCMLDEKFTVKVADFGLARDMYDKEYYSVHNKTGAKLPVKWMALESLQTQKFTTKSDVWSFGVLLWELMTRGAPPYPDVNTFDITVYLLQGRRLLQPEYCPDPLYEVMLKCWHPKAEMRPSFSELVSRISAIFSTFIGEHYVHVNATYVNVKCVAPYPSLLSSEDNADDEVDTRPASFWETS
Tyrosine-protein kinase ABL1, sequence (P00519 whole entry): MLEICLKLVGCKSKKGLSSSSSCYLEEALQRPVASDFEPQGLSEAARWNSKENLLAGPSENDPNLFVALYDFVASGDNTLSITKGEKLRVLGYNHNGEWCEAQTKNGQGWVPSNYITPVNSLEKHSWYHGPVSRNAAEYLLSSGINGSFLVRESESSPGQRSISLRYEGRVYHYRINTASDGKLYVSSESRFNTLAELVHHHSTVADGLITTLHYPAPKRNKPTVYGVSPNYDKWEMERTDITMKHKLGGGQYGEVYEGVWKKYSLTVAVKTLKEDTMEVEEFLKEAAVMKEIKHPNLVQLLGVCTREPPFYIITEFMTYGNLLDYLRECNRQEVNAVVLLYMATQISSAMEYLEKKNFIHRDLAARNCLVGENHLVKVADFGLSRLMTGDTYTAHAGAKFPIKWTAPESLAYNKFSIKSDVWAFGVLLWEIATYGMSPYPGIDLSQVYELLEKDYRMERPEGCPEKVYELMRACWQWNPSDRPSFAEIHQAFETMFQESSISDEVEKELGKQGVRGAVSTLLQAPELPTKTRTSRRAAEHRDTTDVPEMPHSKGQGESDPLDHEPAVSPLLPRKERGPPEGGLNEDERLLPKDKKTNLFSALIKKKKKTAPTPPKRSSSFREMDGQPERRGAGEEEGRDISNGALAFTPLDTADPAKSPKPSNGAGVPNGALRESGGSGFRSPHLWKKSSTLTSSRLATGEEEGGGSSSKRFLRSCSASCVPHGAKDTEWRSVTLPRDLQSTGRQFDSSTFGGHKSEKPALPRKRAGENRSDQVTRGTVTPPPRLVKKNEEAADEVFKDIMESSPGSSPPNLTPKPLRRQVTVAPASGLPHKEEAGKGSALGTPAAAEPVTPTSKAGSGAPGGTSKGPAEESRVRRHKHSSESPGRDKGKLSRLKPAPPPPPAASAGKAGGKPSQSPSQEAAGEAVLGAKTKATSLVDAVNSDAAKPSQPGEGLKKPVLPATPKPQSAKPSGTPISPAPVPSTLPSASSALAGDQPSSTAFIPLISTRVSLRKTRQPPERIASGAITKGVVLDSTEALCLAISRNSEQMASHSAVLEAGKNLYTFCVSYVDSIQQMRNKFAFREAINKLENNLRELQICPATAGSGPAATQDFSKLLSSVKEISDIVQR
Ephrin type-A receptor 2, sequence (P29317 whole entry): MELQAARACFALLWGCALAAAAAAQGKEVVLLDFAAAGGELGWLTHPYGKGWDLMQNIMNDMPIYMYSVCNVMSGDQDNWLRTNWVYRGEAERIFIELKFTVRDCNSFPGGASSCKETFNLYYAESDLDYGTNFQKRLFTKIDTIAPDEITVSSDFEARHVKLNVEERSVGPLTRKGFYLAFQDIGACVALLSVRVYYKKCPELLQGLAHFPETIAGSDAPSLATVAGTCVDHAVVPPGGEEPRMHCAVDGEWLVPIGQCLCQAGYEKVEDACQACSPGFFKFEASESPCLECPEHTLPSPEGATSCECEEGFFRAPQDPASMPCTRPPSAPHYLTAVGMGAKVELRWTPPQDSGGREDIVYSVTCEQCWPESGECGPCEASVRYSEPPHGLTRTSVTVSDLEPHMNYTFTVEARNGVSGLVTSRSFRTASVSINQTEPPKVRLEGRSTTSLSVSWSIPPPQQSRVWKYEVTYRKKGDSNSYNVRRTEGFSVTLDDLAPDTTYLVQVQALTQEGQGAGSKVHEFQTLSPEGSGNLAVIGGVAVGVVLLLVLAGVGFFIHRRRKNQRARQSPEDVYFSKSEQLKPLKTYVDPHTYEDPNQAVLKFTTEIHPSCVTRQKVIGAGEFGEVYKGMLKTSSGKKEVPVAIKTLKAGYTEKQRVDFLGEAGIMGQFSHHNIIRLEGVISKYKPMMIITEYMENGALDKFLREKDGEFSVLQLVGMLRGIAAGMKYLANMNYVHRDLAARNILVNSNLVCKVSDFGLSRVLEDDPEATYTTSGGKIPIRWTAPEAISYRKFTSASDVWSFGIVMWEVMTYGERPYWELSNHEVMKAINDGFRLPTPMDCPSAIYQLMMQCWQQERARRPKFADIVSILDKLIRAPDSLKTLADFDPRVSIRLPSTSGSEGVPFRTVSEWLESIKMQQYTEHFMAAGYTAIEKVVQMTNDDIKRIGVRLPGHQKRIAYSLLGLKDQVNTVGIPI
Proto-oncogene tyrosine-protein kinase receptor Ret, sequence (P07949 whole entry): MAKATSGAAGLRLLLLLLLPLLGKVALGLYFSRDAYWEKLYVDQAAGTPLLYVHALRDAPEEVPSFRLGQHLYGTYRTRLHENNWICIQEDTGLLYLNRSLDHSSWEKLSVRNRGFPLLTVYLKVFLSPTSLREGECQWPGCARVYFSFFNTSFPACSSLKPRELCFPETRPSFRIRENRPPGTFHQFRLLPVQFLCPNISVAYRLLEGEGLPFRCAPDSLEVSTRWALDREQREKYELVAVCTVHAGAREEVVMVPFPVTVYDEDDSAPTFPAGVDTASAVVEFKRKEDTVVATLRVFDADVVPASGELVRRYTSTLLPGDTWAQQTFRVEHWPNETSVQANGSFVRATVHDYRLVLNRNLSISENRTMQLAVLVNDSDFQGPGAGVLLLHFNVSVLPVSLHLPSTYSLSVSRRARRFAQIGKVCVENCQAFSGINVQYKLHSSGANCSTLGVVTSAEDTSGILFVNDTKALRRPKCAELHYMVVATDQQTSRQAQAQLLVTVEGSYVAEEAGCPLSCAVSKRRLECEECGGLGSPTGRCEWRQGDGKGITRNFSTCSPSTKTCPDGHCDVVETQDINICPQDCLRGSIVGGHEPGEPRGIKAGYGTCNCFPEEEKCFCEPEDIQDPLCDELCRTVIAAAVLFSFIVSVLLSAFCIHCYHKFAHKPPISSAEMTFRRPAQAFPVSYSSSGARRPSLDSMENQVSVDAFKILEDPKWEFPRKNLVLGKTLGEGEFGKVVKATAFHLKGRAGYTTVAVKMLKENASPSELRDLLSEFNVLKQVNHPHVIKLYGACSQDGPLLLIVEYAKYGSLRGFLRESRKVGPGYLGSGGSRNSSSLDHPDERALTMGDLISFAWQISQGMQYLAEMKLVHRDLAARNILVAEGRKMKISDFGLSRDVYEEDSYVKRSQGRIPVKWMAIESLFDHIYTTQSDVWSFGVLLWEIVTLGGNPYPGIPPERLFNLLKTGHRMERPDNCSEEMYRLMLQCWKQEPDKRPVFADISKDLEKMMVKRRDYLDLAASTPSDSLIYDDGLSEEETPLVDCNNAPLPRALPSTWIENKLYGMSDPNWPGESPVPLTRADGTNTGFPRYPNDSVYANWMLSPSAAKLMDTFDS

inhibition [1] [%]	IC50 [3] [µM]	SMILES	inhibition at 10 µM [4] [%]	inhibition at 0.1 µM [5] [%]	inhibition at 1 µM [6] [%]	also measured
92.1		O=C(Nc1ccc(Oc2ncnc3scc(-c4ccc5ccccc5c4)c23)c(F)c1)c1cccn(-c2ccc(F)cc2)c1=O				inhibition [2]: < 50%
10.6	> 10	O=C(Nc1ccc(Oc2ncnc3sc(-c4ccccc4)cc23)c(F)c1)c1cccn(-c2ccc(F)cc2)c1=O				
31.7	> 10	COc1nc(Oc2ccc(NC(=O)c3cccn(-c4ccc(F)cc4)c3=O)cc2F)c2c(-c3ccccc3)coc2n1				
80.4		O=C(Nc1ccc(Oc2ncnc3scc(-c4ccc(-c5ccccc5)cc4)c23)c(F)c1)c1cccn(-c2ccc(F)cc2)c1=O				inhibition [2]: < 50%
46.6	> 10	O=C(Nc1ccc(Oc2ncnc3occ(-c4cccs4)c23)c(F)c1)c1cccn(-c2ccc(F)cc2)c1=O	-5.4	-12.1	-9.3	
85.5	0.042	Cc1ccc(-c2csc3ncnc(Oc4ccc(NC(=O)c5cccn(-c6ccc(F)cc6)c5=O)cc4F)c23)s1	95	-2.3	60.6	
14.3	> 10	O=C(Nc1ccc(Oc2ncnc3sccc23)c(F)c1)c1cccn(-c2ccc(F)cc2)c1=O	5.3	-12.8	-6.5	
78.2		CNc1nc(Oc2ccc(NC(=O)c3cccn(-c4ccc(F)cc4)c3=O)cc2F)c2c(-c3ccccc3)coc2n1				inhibition [2]: < 50%
80.9	0.31	O=C(Nc1ccc(Oc2ncnc3occ(-c4ccc(F)cc4)c23)c(F)c1)c1cccn(-c2ccc(F)cc2)c1=O	76.3	-4.7	-5.8	
24.3	> 10	Cc1nc(Oc2ccc(NC(=O)c3cccn(-c4ccc(F)cc4)c3=O)cc2F)c2c(-c3cccs3)coc2n1	-9.7	0.6	-2.8	
99.9	0.123	COc1ccc(-c2csc3ncnc(Oc4ccc(NC(=O)c5cccn(-c6ccc(F)cc6)c5=O)cc4F)c23)cc1OC				
36.7	> 10	CS(=O)(=O)c1nc(Oc2ccc(NC(=O)c3cccn(-c4ccc(F)cc4)c3=O)cc2F)c2c(-c3ccccc3)coc2n1				
83.8	0.191	O=C(Nc1ccc(Oc2ncnc3scc(-c4ccc(C(F)(F)F)cc4)c23)c(F)c1)c1cccn(-c2ccc(F)cc2)c1=O				
71.9	0.068	O=C(Nc1ccc(Oc2ncnc3scc(-c4ccc(F)cc4)c23)c(F)c1)c1cccn(-c2ccc(F)cc2)c1=O	92.2	12.9	30.8	
23.4	> 10	O=C(Nc1ccc(Oc2ncnc3sc4c(c23)CCCCC4)c(F)c1)c1cccn(-c2ccc(F)cc2)c1=O				
18.5	> 10	[N-]=[N+]=Nc1nc(Oc2ccc(NC(=O)c3cccn(-c4ccc(F)cc4)c3=O)cc2F)c2c(-c3ccccc3)coc2n1				
88.4	0.0657	O=C(Nc1ccc(Oc2ncnc3scc(-c4ccc(F)c(F)c4)c23)c(F)c1)c1cccn(-c2ccc(F)cc2)c1=O	89.7	-1.1	13.9	
90	0.0465	COc1ccc(-c2csc3ncnc(Oc4ccc(NC(=O)c5cccn(-c6ccc(F)cc6)c5=O)cc4F)c23)cc1	94.3	-10.1	91.1	
94.3	0.0357	O=C(Nc1ccc(Oc2ncnc3scc(-c4ccccc4)c23)c(F)c1)c1cccn(-c2ccc(F)cc2)c1=O	94.6	-10.5	69.5	IC50 [7]: > 10 µM; IC50 [8]: > 10 µM; inhibition [9]: Active; bioavailability [10]: 5%; IC50 [11]: > 10 µM; clearance [12]: 47.2 mL/min/kg; IC50 [13]: > 10 µM; solubility [14]: Insoluble; IC50 [15]: 0.0504 µM; Activity [16]: Non-toxic; half-life [17]: 1.67 h; IC50 [18]: > 10 µM; IC50 [19]: > 10 µM; IC50 [20]: > 10 µM; IC50 [21]: > 10 µM; IC50 [22]: > 10 µM; IC50 [23]: > 10 µM; IC50 [24]: > 10 µM; inhibition [25]: Active
33.4	> 10	CSc1nc(Oc2ccc(NC(=O)c3cccn(-c4ccc(F)cc4)c3=O)cc2F)c2c(-c3ccccc3)coc2n1	14.9	10.3	2	
31.2	> 10	Cc1nc(Oc2ccc(NC(=O)c3cccn(-c4ccc(F)cc4)c3=O)cc2F)c2c3c(sc2n1)CCCC3				
		COc1cc2nccc(Oc3ccc(NC(=S)NC(=O)Cc4ccccc4)cc3F)c2cc1OC				inhibition in vivo at 100 mg/kg [26]: 70%
84.9	0.0698	O=C(Nc1ccc(Oc2ncnc3occ(-c4ccccc4)c23)c(F)c1)c1cccn(-c2ccc(F)cc2)c1=O	93.7	-6.9	14.6	
12.3	> 10	O=C(Nc1ccc(Oc2ncnc3sc4c(c23)CCC4)c(F)c1)c1cccn(-c2ccc(F)cc2)c1=O				
16.5	> 10	Cc1coc2ncnc(Oc3ccc(NC(=O)c4cccn(-c5ccc(F)cc5)c4=O)cc3F)c12				
